Experimental data published in BindingDB's records for doi:10.1021/jm00077a013 (Takeda Chemical Industries, 1994).

Molecular target: T1, Endothelin-1 receptor (Sus scrofa, UniProt Q29010)
T1 sequence (Q29010 whole entry): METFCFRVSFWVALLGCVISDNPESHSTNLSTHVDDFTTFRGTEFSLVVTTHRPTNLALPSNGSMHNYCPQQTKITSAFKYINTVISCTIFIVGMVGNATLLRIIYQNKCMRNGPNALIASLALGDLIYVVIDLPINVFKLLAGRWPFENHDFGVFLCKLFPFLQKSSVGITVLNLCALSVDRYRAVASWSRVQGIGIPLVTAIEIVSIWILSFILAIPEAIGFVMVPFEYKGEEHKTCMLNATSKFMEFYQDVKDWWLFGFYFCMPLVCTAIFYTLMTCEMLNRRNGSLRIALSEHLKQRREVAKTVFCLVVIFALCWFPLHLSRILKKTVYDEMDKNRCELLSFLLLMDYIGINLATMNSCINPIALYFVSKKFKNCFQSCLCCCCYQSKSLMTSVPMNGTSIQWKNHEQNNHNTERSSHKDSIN
Assay: Tested for the competitive binding versus [125I]- ET-1 determined in porcine cardiac ventricular membrane for Endothelin A receptor
Procedure, shortened: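 Membranes (porcine cardiac ventricle at 12 μg/mL for ETA; bovine cerebrum at 150 μg/mL for ETB) in pH 7.2 Tris/EGTA/Mg acetate/0.1% BSA buffer with protease inhibitors. Incubated with 100 pM [125I]ET-1 and varied compound for 1 h at 25 °C, then filtered and counted by gamma counter. IC50 given as mean ± SEM of ≥3 determinations.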

## CC[C@H](C)[C@H](NC(=O)[C@H](CC1CCCCC1)NC(=O)[C@@H](NC(=O)[C@H](CC(C)C)NC(=O)[C@H](Cc1c[nH]cn1)NC(=O)[C@@H]1CSSC[C@H](N)C(=O)N[C@@H](CO)C(=O)N[C@H]2CSSC[C@H](NC(=O)[C@H](CCC(=O)O)NC(=O)[C@H](CCCCN)NC(=O)[C@H](CC(=O)O)NC(=O)[C@H](CCSC)NC(=O)[C@H](CC(C)C)NC(=O)[C@H](CO)NC(=O)[C@H](CO)NC2=O)C(=O)N[C@@H](C(C)C)C(=O)N[C@@H](Cc2ccc(O)cc2)C(=O)N[C@@H](Cc2ccccc2)C(=O)N1)[C@@H](C)O)C(=O)N[C@@H](Cc1c[nH]c2ccccc12)C(=O)O
  IC50: 0.7 nM
